Test [1] concerns the target Dual specificity protein kinase CLK1 (Homo sapiens) (UniProt P49759). Put plainly: Inhibition of human recombinant CLK1 at 15 nM in presence of ATP by radiometric assay relative to control.
Test [2] deals with Serine/threonine-protein kinase Chk2 (Homo sapiens) (UniProt O96017). Put plainly: Inhibition of human recombinant CHK2 at 15 nM related to control ULK1.
Test [3] addresses Myosin light chain kinase, smooth muscle (Homo sapiens) (UniProt Q15746). Put plainly: Inhibition of human recombinant smMLCK at 15 nM related to control ULK1.
Test [4] addresses Ribosomal protein S6 kinase alpha-5 (Homo sapiens) (UniProt O75582). Put plainly: Inhibition of human recombinant MSK1 at 15 nM in presence of ATP by radiometric assay relative to control.
Test [5] concerns the target Serine/threonine-protein kinase MARK1 (Homo sapiens) (UniProt Q9P0L2). Nature of the test: Inhibition of human recombinant MARK1 at 15 nM related to control ULK1.
Test [6] concerns the target T1, Serine/threonine-protein kinase ULK2 (Homo sapiens) (UniProt Q8IYT8).
T1 sequence (whole entry): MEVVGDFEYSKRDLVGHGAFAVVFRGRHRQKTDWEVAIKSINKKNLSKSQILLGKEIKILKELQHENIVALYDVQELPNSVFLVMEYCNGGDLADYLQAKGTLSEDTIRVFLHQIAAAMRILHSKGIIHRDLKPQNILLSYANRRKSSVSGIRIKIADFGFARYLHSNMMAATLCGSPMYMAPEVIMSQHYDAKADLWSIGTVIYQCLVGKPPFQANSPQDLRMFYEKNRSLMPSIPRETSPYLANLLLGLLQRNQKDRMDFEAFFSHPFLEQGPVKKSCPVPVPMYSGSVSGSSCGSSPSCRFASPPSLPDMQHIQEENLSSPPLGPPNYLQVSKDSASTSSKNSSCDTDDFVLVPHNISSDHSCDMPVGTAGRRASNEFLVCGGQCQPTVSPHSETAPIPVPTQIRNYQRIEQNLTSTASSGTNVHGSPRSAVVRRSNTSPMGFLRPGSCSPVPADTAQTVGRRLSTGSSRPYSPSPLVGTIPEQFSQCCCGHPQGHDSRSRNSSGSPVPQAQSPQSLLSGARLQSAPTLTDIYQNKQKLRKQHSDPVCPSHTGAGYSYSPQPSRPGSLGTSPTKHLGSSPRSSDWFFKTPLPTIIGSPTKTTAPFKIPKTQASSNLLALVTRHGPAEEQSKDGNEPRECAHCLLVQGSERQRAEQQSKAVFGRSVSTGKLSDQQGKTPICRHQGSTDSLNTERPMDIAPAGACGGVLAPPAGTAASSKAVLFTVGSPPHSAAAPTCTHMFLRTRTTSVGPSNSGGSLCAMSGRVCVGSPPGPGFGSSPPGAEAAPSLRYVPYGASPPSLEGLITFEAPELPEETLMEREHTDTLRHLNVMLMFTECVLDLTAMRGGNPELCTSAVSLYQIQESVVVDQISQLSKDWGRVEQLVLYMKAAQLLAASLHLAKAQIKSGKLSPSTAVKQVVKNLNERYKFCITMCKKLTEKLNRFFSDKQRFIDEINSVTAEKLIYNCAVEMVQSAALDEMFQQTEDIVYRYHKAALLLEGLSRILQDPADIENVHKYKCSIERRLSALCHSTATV
Put plainly: Inhibition of human recombinant ULK2 at 15 nM related to control ULK1.

Test [7] addresses Protein-tyrosine kinase 2-beta (Homo sapiens) (UniProt Q14289). Put plainly: Inhibition of human recombinant PYK2 at 15 nM related to control ULK1.
Test [8] addresses Bone morphogenetic protein receptor type-1B (Homo sapiens) (UniProt O00238). Put plainly: Inhibition of human recombinant BMPR1B at 40 nM in presence of ATP by radiometric assay relative to control. An outline of the steps: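 Part of a radiometric in vitro activity panel of 327 recombinant human kinases. Each kinase was tested in duplicate at one inhibitor concentration. Activity remaining was expressed as a percentage of the vehicle control, and percent inhibition was taken as 100 minus that value.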

Test [9] has as its target T2, Interleukin-1 receptor-associated kinase 4 (Homo sapiens) (UniProt Q9NWZ3).
T2 sequence (whole entry): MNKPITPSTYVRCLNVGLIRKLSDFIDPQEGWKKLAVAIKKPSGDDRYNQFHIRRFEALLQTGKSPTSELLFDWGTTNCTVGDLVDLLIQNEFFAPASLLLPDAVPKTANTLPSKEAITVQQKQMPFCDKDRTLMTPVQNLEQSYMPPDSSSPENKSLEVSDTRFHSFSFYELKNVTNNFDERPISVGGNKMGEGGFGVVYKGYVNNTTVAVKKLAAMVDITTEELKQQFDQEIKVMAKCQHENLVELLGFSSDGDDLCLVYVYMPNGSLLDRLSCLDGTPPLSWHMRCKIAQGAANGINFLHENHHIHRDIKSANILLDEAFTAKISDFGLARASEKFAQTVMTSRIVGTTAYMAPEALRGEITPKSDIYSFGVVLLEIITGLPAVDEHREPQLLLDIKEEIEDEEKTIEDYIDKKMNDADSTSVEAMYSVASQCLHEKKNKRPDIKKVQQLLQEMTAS
Nature of the test: Inhibition of human recombinant IRAK4 at 40 nM related to control ULK1.

Test [10] deals with Cyclin-dependent kinase 13 (Homo sapiens) (UniProt Q14004). Nature of the test: Inhibition of human recombinant CHED at 500 nM related to control ULK1.
Test [11] concerns the target T3, Mitogen-activated protein kinase 12 (Homo sapiens) (UniProt P53778).
T3 sequence (whole entry): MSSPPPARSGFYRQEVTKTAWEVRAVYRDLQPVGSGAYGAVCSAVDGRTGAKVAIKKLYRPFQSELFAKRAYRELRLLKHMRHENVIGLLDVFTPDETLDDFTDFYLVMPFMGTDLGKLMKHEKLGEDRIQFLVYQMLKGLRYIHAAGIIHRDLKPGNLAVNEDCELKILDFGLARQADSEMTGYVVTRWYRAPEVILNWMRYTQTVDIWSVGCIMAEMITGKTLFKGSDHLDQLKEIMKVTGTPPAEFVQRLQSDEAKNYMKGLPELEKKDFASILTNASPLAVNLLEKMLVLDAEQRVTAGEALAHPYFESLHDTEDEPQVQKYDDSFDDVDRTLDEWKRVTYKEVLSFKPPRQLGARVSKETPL
Put plainly: Inhibition of human recombinant p38gamma at 500 nM in presence of ATP by radiometric assay relative to control.

The target in test [12] is 5'-AMP-activated protein kinase catalytic subunit alpha-1 (Homo sapiens) (UniProt Q13131). Put plainly: Inhibition of human recombinant AMPKa1 at 500 nM related to control ULK1. An outline of the steps: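 Panel of 327 recombinant human kinases, each assayed in vitro by radiometric activity assay in duplicate at a single inhibitor concentration per compound, chosen with reference to its ULK1 inhibition. Activity remaining was expressed as percent of vehicle control, and percent inhibition was calculated as 100 minus percent activity remaining.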

For test [13], the target named is Serine/threonine-protein kinase MRCK alpha (Homo sapiens) (UniProt Q5VT25). Put plainly: Inhibition of human recombinant MRCKa at 500 nM in presence of ATP by radiometric assay relative to control.

For orientation: inhibition means how much of the control response was suppressed.

Chain of Dual specificity protein kinase CLK1 (Homo sapiens) (P49759 whole entry, looked up): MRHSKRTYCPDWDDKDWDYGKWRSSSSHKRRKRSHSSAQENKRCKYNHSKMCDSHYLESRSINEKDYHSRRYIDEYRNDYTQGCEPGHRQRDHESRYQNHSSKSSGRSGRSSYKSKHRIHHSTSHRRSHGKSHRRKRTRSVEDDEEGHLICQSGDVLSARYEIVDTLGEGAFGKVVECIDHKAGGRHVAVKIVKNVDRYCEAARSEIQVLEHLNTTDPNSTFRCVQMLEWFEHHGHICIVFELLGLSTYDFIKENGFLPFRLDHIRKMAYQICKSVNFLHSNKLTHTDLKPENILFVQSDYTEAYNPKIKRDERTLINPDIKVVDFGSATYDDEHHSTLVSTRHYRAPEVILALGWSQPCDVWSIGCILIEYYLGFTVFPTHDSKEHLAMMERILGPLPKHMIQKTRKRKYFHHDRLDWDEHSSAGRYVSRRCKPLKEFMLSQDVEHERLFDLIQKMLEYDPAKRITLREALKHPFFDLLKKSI
Chain of Serine/threonine-protein kinase MRCK alpha (Homo sapiens) (Q5VT25 whole entry): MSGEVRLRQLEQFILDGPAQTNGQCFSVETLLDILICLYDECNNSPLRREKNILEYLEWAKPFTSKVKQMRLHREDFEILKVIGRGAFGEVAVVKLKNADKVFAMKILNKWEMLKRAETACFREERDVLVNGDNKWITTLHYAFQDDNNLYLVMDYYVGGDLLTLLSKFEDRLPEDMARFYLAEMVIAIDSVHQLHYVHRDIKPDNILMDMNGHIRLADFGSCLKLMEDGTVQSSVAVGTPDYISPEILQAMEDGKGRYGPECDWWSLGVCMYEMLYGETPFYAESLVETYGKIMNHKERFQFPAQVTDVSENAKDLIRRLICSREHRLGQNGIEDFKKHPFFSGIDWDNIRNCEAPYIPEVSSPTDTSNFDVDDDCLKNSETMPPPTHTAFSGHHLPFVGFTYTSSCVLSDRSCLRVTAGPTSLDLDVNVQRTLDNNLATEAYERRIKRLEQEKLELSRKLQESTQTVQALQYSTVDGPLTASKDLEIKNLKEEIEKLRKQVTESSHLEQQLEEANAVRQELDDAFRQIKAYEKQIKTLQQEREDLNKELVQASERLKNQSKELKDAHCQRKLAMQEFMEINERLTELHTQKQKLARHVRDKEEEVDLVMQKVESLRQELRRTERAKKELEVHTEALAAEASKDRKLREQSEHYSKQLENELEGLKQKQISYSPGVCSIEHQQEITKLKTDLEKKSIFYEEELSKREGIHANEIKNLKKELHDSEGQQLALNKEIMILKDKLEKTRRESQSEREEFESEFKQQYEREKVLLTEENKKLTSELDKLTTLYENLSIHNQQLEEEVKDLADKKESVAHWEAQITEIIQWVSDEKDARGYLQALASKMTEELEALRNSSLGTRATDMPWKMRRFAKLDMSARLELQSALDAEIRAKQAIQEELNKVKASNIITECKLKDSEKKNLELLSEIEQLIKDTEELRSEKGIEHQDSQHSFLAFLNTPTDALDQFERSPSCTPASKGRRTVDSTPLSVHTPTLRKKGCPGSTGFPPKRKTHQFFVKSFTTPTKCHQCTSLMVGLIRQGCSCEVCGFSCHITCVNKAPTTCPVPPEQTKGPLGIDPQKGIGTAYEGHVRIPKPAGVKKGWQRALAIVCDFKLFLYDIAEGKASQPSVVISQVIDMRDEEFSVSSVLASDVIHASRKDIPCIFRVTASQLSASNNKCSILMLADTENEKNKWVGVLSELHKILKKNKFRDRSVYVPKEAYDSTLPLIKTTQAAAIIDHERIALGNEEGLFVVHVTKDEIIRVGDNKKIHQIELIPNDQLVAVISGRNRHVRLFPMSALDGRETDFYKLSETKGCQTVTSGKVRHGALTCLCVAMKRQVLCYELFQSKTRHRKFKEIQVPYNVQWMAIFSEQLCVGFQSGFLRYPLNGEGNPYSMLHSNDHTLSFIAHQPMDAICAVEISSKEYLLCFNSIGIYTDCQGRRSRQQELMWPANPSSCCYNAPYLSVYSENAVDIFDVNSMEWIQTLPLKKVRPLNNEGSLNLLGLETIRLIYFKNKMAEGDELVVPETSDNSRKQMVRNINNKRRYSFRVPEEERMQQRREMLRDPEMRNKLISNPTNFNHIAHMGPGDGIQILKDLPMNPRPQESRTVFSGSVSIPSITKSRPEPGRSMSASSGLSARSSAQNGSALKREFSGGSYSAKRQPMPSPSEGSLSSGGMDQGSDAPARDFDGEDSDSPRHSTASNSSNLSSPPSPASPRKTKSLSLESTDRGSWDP
Chain of 5'-AMP-activated protein kinase catalytic subunit alpha-1 (Homo sapiens) (Q13131 whole entry, looked up): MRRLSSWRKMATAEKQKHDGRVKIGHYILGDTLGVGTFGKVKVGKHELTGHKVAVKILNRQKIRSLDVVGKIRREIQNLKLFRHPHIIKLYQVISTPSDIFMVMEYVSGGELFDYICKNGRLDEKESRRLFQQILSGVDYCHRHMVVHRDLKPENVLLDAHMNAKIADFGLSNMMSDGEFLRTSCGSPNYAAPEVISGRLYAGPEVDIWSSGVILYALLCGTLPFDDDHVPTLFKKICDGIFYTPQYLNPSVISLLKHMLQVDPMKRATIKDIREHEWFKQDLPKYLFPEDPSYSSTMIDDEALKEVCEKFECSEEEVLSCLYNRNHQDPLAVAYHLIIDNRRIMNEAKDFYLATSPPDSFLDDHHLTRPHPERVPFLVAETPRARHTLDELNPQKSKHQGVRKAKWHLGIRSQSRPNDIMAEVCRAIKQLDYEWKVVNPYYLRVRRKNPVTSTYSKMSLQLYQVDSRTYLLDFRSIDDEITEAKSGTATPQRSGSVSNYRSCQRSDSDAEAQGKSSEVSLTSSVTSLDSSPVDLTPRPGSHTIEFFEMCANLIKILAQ
Chain of Ribosomal protein S6 kinase alpha-5 (Homo sapiens) (O75582 whole entry, looked up): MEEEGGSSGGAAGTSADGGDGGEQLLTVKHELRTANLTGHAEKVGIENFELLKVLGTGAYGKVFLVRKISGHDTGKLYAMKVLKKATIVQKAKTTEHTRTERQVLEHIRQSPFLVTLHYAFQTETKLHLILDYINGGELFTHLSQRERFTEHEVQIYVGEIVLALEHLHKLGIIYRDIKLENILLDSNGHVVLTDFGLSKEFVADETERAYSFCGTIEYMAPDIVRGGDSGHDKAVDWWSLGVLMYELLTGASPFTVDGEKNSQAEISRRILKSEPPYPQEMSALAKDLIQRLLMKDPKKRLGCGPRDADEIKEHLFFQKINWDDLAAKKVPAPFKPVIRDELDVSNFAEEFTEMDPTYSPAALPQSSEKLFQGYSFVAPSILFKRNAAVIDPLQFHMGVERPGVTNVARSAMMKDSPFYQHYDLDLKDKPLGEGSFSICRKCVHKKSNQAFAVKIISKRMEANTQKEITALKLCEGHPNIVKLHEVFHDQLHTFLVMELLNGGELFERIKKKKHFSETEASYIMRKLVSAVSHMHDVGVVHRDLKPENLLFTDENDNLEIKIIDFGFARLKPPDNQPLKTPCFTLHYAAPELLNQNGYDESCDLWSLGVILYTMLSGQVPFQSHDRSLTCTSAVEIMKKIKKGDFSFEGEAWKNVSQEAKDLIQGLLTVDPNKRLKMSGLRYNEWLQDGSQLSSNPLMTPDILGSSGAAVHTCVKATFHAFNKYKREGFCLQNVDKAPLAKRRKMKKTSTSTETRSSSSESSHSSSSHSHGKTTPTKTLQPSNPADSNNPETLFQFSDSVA
Chain of Serine/threonine-protein kinase Chk2 (Homo sapiens) (O96017 whole entry): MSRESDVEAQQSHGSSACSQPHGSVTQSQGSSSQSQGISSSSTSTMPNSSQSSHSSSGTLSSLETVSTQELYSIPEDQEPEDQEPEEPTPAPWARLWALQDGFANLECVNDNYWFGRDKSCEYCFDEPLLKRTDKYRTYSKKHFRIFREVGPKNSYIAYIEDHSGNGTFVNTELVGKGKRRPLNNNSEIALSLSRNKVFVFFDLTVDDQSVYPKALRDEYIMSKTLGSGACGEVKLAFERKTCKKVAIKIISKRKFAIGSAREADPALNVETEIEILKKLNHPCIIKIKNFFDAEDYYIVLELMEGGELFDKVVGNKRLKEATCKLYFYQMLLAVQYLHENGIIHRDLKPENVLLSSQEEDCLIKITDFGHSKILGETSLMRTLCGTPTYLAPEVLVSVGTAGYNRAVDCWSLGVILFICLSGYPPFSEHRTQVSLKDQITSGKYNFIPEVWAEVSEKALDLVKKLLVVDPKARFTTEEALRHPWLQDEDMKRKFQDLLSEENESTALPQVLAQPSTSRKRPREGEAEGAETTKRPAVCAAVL
Chain of Bone morphogenetic protein receptor type-1B (Homo sapiens) (O00238 whole entry): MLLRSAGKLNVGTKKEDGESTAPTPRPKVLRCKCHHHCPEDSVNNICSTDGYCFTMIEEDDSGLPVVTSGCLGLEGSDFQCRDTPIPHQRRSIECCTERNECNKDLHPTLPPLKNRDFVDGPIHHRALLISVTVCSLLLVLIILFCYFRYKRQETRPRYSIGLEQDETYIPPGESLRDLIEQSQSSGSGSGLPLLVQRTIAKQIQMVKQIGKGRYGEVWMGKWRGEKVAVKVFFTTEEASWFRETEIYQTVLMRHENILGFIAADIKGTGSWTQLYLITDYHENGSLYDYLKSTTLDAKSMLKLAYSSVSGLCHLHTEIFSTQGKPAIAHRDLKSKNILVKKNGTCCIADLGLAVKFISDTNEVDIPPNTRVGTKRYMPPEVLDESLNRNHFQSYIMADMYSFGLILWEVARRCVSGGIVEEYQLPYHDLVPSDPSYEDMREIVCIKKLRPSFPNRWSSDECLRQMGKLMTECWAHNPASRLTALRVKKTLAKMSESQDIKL

`CC(C)[C@H](NC(=O)c1cc(-c2cnn3cc(-c4ccc(OCCN5CCCCC5)cc4)cnc23)cs1)C(F)(F)F`: the inhibition in test [1] is 84%; in test [4], 2%. The fold change (FC) was 0 in test [2]; 0 in [3]; 0.61 in [5]; 0.83 in test [6]; 0 in test [7].

In the case of `O=C(N[C@@H](C1CC1)C(F)(F)F)c1cc(-c2cnn3cc(-c4ccc(F)cc4)cnc23)cs1`, the inhibition in test [8] is 0%. Besides, the fold change (FC) in test [9] came to 0.

For `CNC(=O)c1ccccc1Oc1nc(Nc2cc(OC)c(OC)c(OC)c2)ncc1Br`, the fold change (FC) was 0 in test [10] and 0.69 in test [12]. Also, the inhibition worked out at 0% in [11] and 7% in [13].
